Rows were chosen to be rich in hits. Some 3.7% of all compounds tested hit in one or more screens of this group.
hERG protect – hERG rescue from dofetilide block, primary screen, cell-based, CHO-hERG, FluxOR thallium flux, dofetilide IC70 | activation (rescue from dofetilide block), less the hit threshold, % at 10 µM | Voltage-gated inwardly rectifying potassium channel KCNH2 (Homo sapiens), Q12809 | AID 1511, 2009 | 310,000 tested, 0.51% active | dofetilide IC70 present;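 active = activation above the mean of controls blocked by dofetilide plus 5 SD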;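 also: thallium influx through hERG after potassium depolarization seen as dye fluorescence rise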
KCNQ1 inh – inhibitors of human KCNQ1 channel, primary screen, cell-based, thallium flux, high-throughput; Potassium voltage-gated channel subfamily KQT member 1 (Homo sapiens), P51787; CHO-K1 KCNQ1, FluxOR thallium flux fluorescence; active compounds read high; B-score at 10 µM; 310,000 tested, 1.3% active;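 active = compounds whose thallium flux B-score, printed positive for inhibition, exceeds three library SD while starting fluorescence stays within three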;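 also: channel opened by potassium depolarization with thallium stimulus after 20 min compound exposure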
Kir21 block – inhibitors of mouse Kir2.1 inward-rectifier potassium channel; Inward rectifier potassium channel 2 (Mus musculus), P35561; HEK293-Kir2.1, FluxOR thallium flux fluorescence; active compounds read low; B-score at 10 µM; 310,000 tested, 0.85% active; AID 1672, 2009;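 active = fluorescence ratio B-score at or below minus 3 SD of library scores, with starting-brightness B-score within 2 SD, cut at about -4.2 in these data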;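 also: channel flux triggered by added potassium and thallium sulfate stimulus; B-score of peak minus minimum fluorescence over baseline after thallium stimulus; more negative B-score means stronger Kir2.1 block with less thallium influx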
KCNK3 inh – human KCNK3 channel inhibitors, primary screen, CHO cells, FluxOR thallium flux, B-score; FluxOR fluorescence; active compounds read low; B-score at 10 µM; 340,000 tested, 0.84% active; AID 602410, 2012;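 active = B-score under library mean minus 4 SD, starting fluorescence ratio at most library mean plus 5 SD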;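 also: more negative B-score means stronger inhibition of thallium flux through KCNK3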
KCNQ1 pot – potentiators or activators of KCNQ1 channel, primary screen, cell-based, thallium flux, high-throughput; CHO-K1 KCNQ1, thallium flux FluxOR fluorescence; active compounds read high; B-score at 10 µM; 310,000 tested, 0.35% active;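 active = fluorescence ratio B-score, a plate-corrected score, at least three library SD, with initial intensity B-score within 5 SD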
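Doses: Single concentration per compound, DMSO matched to controls | Test system: KCNQ1-transfected CHO-K1 cells | Timing: 90 min dye loading and 20 min compound exposure, both at room temperature | Measured by: Kinetic FluxOR thallium fluorescence, 10-s 1-Hz baseline, 110-s post-stimulus read | Medium: Assay buffer with matched DMSO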
KCNK9 inh – KCNK9 potassium channel inhibitors, primary screen, HEK293 cells, thallium flux; Potassium channel subfamily K member 9 (Homo sapiens), Q9NPC2; FluxOR thallium flux fluorescence; active compounds read low; B-score at 10 µM; 310,000 tested, 1.2% active;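 active = ratio B-score over 3 SD below the library mean, with starting fluorescence within 5 SD of its mean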;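 also: negative B-score means less thallium flux so channel inhibition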
KCNQ1 inh valid – KCNQ1 potassium channel inhibitors, confirmation, cell-based, Tl flux, duplicate | shares compounds with KCNQ1 inh | KCNQ1 cell line, FluxOR thallium flux fluorescence | inhibition, % at 10 µM | 1,600 tested, 93% active | AID 588353, 2011;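 active = primary screen active, with duplicate mean exceeding buffer control mean plus 3 SD of buffer wells, cut at about 28% in these data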;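 also: 0% = buffer control ratio and 100% = XE991 inhibitor control ratio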
CHO KCNQ1 ctr – thallium flux effects in parental CHO cells, counter-screen for KCNQ1 inhibitor project, cell-based, Tl flux; 1,600 tested, 21% active; parental CHO-K1, FluxOR thallium flux fluorescence ratio; active compounds read low; zero means no signal rise above baseline; shares compounds with KCNQ1 inh; fluorescence ratio (Tl flux) at 10 µM; AID 588366, 2011;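 active = mean of duplicate thallium-flux fluorescence ratios in parental host cells more than 5 SD below the buffer control mean, cut at about 0.38 in these data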;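 also: ratio is peak minus minimum fluorescence divided by baseline fluorescence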
KCNQ1 APC inh – KCNQ1 channel inhibitors, confirmation, orthogonal assay, cell-based, automated electrophysiology; shares compounds with KCNQ1 inh; KCNQ1-CHO cells, automated patch clamp current; calls only at 10 µM; 490 tested, 20% active; AID 624120, 2012;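 active = KCNQ1 current drop exceeding 3 SD of negative control wells, seen in both duplicate runs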;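 also: steady state current during a 2 s step from -80 to +40 mV; negative values mean current inhibition and positive values mean potentiation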
KCNQ2 spec – KCNQ2 channel inhibition, selectivity assay for KCNQ1 inhibitor project, cell-based | shares compounds with KCNQ1 inh | KCNQ2 cells, FluxOR thallium flux fluorescence | inhibition, % at 10 µM | 1,600 tested, 71% active | AID 651746, 2012;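 active = mean percent inhibition of the KCNQ2 thallium signal more than 5 SD above the buffer-only control wells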;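 also: KCNQ2 expressed in CHO cells; 0% = buffer control wells and 100% = XE-991 inhibitor control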
KCNQ1-KCNE1 inh – KCNQ1/KCNE1 channel inhibition, selectivity assay for KCNQ1 inhibitor project, CHO-K1 cells, thallium flux, FluxOR; inhibition, % at 10 µM; 1,600 tested, 77% active; shares compounds with KCNQ1 inh; FluxOR thallium flux fluorescence;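 active = mean percent inhibition of duplicate wells above the buffer-only control mean plus 3 SD of those controls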;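 also: 0% = buffer only wells and 100% = XE-991 inhibitor control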
Target sequence (P51787 whole entry, looked up): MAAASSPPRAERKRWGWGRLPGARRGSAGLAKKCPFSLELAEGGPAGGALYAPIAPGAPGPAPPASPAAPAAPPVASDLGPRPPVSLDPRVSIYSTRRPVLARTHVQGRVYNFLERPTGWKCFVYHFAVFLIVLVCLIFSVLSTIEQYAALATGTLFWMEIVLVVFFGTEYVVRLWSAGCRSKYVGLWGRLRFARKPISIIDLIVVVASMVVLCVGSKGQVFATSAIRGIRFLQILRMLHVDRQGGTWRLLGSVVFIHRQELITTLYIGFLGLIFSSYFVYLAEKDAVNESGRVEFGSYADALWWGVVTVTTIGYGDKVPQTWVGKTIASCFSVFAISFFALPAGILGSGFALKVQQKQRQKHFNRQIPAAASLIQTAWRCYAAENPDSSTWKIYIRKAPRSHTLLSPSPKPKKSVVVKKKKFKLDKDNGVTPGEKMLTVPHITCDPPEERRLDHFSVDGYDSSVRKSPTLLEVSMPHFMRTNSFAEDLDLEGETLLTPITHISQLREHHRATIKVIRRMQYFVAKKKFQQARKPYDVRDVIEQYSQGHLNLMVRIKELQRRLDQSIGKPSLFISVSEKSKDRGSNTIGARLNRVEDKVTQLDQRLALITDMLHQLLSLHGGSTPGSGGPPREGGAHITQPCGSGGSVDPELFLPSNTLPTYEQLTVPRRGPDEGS
KCNK9 inh conf – KCNK9 potassium channel inhibitors, confirmation, HEK293 cells, thallium flux, duplicate; shares compounds with KCNK9 inh; FluxOR thallium flux fluorescence; inhibition, % at 10 µM; 4,900 tested, 43% active; AID 492992, 2010;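 active = thallium signal inhibited by more than 5 SD of the compound-free buffer control wells, on both duplicate plates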;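 also: 0% = assay buffer control wells without compound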
Kir21 sel – mouse Kir2.1 channel inhibition, confirmation, selectivity assay for KCNK9 modulator project, cell-based, HEK293, thallium flux. Kir2.1 cells, FluxOR thallium flux fluorescence. inhibition, % at 10 µM. 4,900 tested, 4% active. shares compounds with KCNK9 inh;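 active = thallium signal drop more than 5 SD beyond the mean of the no-compound control wells, seen in both duplicate plates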;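 also: signal is fluorescence rise after thallium addition divided by baseline fluorescence; plate controls were assay buffer only for no effect and full block by chlorpromazine control for full effect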
HEK293 Tl ctr – thallium flux in non-induced HEK293 cells, confirmation, counter-screen for KCNK9 inhibitor project, cell-based, second counter screen, non-induced KCNK9-HEK293 | shares compounds with KCNK9 inh | FluxOR thallium flux | inhibition, % at 10 µM | 4,900 tested, 40% active | AID 492997, 2010;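 active = thallium signal drop beyond 5 SD of the untreated control mean, on both duplicate plates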;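 also: plate controls were buffer only IC0 wells for no effect and SID17386958 at its maximal inhibitory level for full effect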
* hit, by the source's call; i = inactive; / = no result given.

SMILES	hERG protect	KCNQ1 inh	Kir21 block	KCNK3 inh	KCNQ1 pot	KCNK9 inh	KCNQ1 inh valid	CHO KCNQ1 ctr	KCNQ2 spec	KCNQ1-KCNE1 inh	KCNK9 inh conf	Kir21 sel	HEK293 Tl ctr	others
CCC(C)(C)NC(=O)CN(C(=O)C(=O)Nc1ccc2c(c1)OCCO2)N1CCOCC1	-1	i	0.97	i	i	i	/	/	/	/	/	/	/
O=C1c2ccccc2OC2(C=Cc3ccccc3O2)N1Cc1ccccc1 (centres undefined)	-9	7*	0.02	i	i	-14*	116*	0.38*	109%*	158%*	46%*	i	34%*
CCCN(CCC)C(=O)Cn1c(=O)c2ccccc2n2c(=S)sc(-c3ccccc3C)c12	-1	i	0.55	i	i	i	/	/	/	/	i	i	i
COc1ccc([N+](=O)[O-])cc1NC(=O)C(C)OC(=O)CC1CCCC1 (centres undefined)	/	/	/	i	/	/	/	/	/	/	/	/	/
CCOC(=O)c1ccccc1NC(=O)C1CCN(c2ncnc3sc(C)c(C)c23)CC1	-11	10*	-0.02	-8.9*	i	i	89*	0.41	132%*	130%*	i	i	32%*	KCNQ1 APC inh=i
O=C(O)c1cc(NS(=O)(=O)c2cccc3ccccc23)ccc1O	-2	i	1.4	i	i	i	/	/	/	/	/	/	/
O=C1c2[nH]nc(-c3ccccc3O)c2C(c2ccccc2F)N1Cc1ccco1 (centres undefined)	-16	9*	-1.2	-9.1*	i	-15*	126*	0.41	78%*	116%*	73%*	i	33%*
COc1cc2c(Cc3ccccc3)cncc2cc1O	/	/	/	i	/	/	/	/	/	/	/	/	/
Cc1ccc(-n2nnnc2CN2CCCCC2)cc1	-5	i	0.02	i	i	i	/	/	/	/	/	/	/
O=C(Nc1ccc(Cl)c(Cl)c1)N1CCSC1c1ccco1 (centres undefined)	-10	10*	-0.39	i	i	-11*	111*	0.37*	i	118%*	53%*	i	i
O=c1[nH]c(CN2CCN(c3ccccn3)CC2)nc2c(Br)cc(Br)cc12	-11	i	2.4	i	i	i	/	/	/	/	/	/	/
Cc1cccc2sc(NNC(=O)c3cc(=O)c4ccccc4o3)nc12	-16	i	0.01	i	i	i	/	/	/	/	i	i	i
CCCCn1c(/N=C/c2ccc(N(C)C)cc2)nc2ccccc21	-9	11*	-0.31	-11*	i	-12*	170*	0.3*	135%*	94%*	30%*	i	55%*
Cc1ccc(C(=O)OCc2ccc3c(c2)OCO3)cc1S(=O)(=O)N1CCCCC1	-8	7*	-0.18	i	i	-13*	74*	0.41	85%*	78%*	41%*	i	36%*
O=C(COc1ccccc1)Nc1cccc(-c2nc3ccccc3[nH]2)c1	-15	6*	-1.9	i	i	i	52*	0.47	78%*	80%*	/	/	/
COc1ccccc1CNC(=O)COC(=O)c1cc(=O)c2ccccc2o1	/	/	/	i	/	/	/	/	/	/	/	/	/
COc1ccc(-c2cc3nc(-c4ccccc4)cc(N4CCCC(O)C4)n3n2)cc1 (centres undefined)	-22	9*	-1	i	i	i	104*	0.44	112%*	184%*	i	i	i	KCNQ1 APC inh=i
O=C(COC(=O)Cc1ccccc1F)NC(=O)NC1CCCC1	/	/	/	i	/	/	/	/	/	/	/	/	/
O=C(OCCOc1cccc(Cl)c1)c1ccc2ncsc2c1	-13	i	0.74	i	i	i	/	/	/	/	/	/	/
Cc1cccc(C)c1OCC(O)CN1CCN(c2ccccc2)CC1 (centres undefined)	-16	i	0.56	i	i	i	/	/	/	/	i	i	i
N#Cc1c(NC(=O)Cn2c(=O)oc3ccccc32)oc(-c2ccccc2)c1-c1ccccc1	-6	12*	-0.56	i	i	-8.2*	64*	0.45	i	i	i	i	i
COc1ccc(C(=O)n2cnc3ccccc32)cc1[N+](=O)[O-]	-1	i	1.3	i	i	i	/	/	/	/	/	/	/

Assay outcomes as filed in PubChem BioAssay.
